Measured values pooled from the literature.
Lines come from different studies, so protocols differ.
Target: Serine/threonine-protein kinase pim-1 (PIM1, Homo sapiens, UniProt P11309)

| Structure (SMILES) | test | setting | remaining binding [%] |
| --- | --- | --- | --- |
| O=C(Nc1c[nH]nc1C(=O)NC1CCNCC1)c1cc(F)cc(F)c1 | binding, competition with immobilised ligand | 1 µM | 100 |
| Nc1cnc(N2CCc3cc(S(=O)(=O)Nc4c(F)cc(Cl)cc4F)cc(N4CCCC4=O)c32)nc1 | cell-free assay, competition with immobilised ligand | 1 µM | 88 |
| O=C(NCCCN1CCOCC1)c1ccc(Nc2nccc(-c3cc4ccccc4s3)n2)cc1 | binding, competition with immobilised ligand | 1 µM | 85 |
| CN(C)c1nccc(-c2cnc3ncccn23)n1 | binding | 1 µM | 82 |
| COc1cnc(Nc2cccc(S(N)(=O)=O)c2)nc1N1CCN(c2ccccc2)CC1 | binding, competition with immobilised ligand | 1 µM | 95 |
| Cc1cc(-n2nc(Cc3cc(F)cc(C(F)(F)F)c3)nc2C)ccc1C(N)=O | cell-free assay, competition with immobilised ligand | 1 µM | 100 |
| N[C@H]1CCN(c2nccc(-c3cnn4ncccc34)n2)C1 | binding | 1 µM | 99 |
| Nc1ncc2c(n1)-c1c([nH]c3ccc(C#CC4CC4)cc13)CCCC2 | binding, competition with immobilised ligand | 1 µM | 73 |
| C[C@@H]1CCN(c2nccc(-c3cnn4ncccc34)n2)C1 | binding | 1 µM | 84 |
| O=C(NC[C@@H]1[C@H]2CN(C(=O)OCc3cc(C(F)(F)F)cc(C(F)(F)F)c3)C[C@@H]12)c1ccc2[nH]nnc2c1 | cell-free assay, competition with immobilised ligand | 1 µM | 98 |
| CN(C)c1ncc(F)c(-c2cnn3ncccc23)n1 | binding | 1 µM | 82 |
| CNC(=O)Nc1ccc2c(c1)CC[C@@]21OC(=O)N(CC(=O)N(Cc2ccc(F)cc2)[C@@H](C)C(F)(F)F)C1=O | cell-free assay, competition with immobilised ligand | 1 µM | 100 |
| FC(F)(F)Oc1cccc(-c2cnc3ccc(-c4ccncc4)nn23)c1 | cell-free assay, competition with immobilised ligand | 5 µM | 23 |
| O=C(c1ccc(Nc2ncc(Cl)c(-c3cc4ccccc4s3)n2)cc1)N1CCC(N2CCCC2)CC1 | binding, competition with immobilised ligand | 1 µM | 84 |
| Cc1cc(NC(=O)c2cccc(S(F)(F)(F)(F)F)c2)cc(-n2ccn3nc(-c4cccnc4)cc23)c1 | cell-free assay, competition with immobilised ligand | 1 µM | 95.6 |
| COc1ccnn2ncc(-c3ccnc(N(C)C)n3)c12 | binding | 1 µM | 74 |
| Cc1cnc(Nc2ccc(C(=O)N3CCC(N4CCCC4)CC3)cc2)nc1-c1cc2ccccc2s1 | binding, competition with immobilised ligand | 1 µM | 75 |
| N#Cc1ccccc1CSc1nnc2c(n1)[nH]c1ccccc12 | binding, competition with immobilised ligand | 10 µM | 90 |
| COc1cnc(Nc2cccc(S(N)(=O)=O)c2)nc1N1CCN(c2ccccc2)C(=O)C1 | binding, competition with immobilised ligand | 1 µM | 100 |
| FC(F)(F)c1ccc2c(c1)nc(-c1cccnc1)n2C1CC1 | cell-free assay, competition with immobilised ligand | 1 µM | 94 |
| CN(C)c1nccc(-c2cnn3ncccc23)n1 | binding | 1 µM | 81 |
| O=C(O)c1cc(-c2ccc(C3CCNCC3)cc2)c2ccc(-c3ccc(C(F)(F)F)cc3)cc2c1 | cell-free assay, competition with immobilised ligand | 1 µM | 100 |
| C[C@@H]1CN(c2ccc3ncc(-c4ccc5[nH]nc(C6CC6)c5c4)n3n2)C[C@H](C)O1 | binding, competition with immobilised ligand | 0.5 µM | 19 |
| CCCCN(CCCC)C(=O)CN1C[C@H](c2cc(OC)c3c(c2)OCO3)[C@@H](C(=O)O)[C@@H]1CC(C)(C)CCC | cell-free assay, competition with immobilised ligand | 1 µM | 100 |
| CC1CCCN1c1nccc(-c2cnn3ncccc23)n1 (stereo not shown) | binding | 1 µM | 100 |
